Only some compounds are listed: those with a hit (about 3.5% of all), similar ones and a draw of the others.
FXIa inh 1536 – blocks human coagulation factor XIa protease activity; 220,000 tested, 0.14% active; inhibition, % at 5 µM; AID 798; purified FXIa, Boc-Glu-Ala-Arg-AMC fluorogenic substrate;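 active = inhibition of at least 40%; inactive = inhibition below 40%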;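 note: fluorescence of freed AMC excited at 355 nm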
Target sequence (P03951 19-387 limits assumed): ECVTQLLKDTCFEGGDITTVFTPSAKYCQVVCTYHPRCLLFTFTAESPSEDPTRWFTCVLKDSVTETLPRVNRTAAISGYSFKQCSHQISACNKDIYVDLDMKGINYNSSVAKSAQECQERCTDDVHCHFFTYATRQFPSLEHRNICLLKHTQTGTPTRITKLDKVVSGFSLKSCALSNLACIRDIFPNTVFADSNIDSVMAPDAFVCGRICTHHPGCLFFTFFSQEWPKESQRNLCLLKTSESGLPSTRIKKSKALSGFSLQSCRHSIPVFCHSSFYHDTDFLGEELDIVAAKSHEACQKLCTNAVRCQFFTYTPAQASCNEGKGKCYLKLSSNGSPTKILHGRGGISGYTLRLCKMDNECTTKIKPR
Target sequence (P03951 388-625 limits assumed): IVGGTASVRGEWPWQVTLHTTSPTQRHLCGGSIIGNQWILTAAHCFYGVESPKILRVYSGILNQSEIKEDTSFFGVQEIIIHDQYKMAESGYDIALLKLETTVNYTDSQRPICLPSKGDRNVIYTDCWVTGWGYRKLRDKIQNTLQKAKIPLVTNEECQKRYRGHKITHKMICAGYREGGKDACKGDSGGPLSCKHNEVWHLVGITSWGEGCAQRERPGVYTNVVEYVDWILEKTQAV
thrombin 1536 – inhibitors of human thrombin | P00734 | alpha-thrombin, Boc-VPR-AMC fluorogenic substrate cleavage | inhibition, % at 5 µM | 220,000 tested, 0.26% active;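 active = inhibition at or above 40%; inactive = inhibition below 40%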
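Material: human alpha-thrombin protein. Incubation: reaction at ambient temperature. Technique: fluorescence of released AMC, ex 355 nm, em 460 nm. Control set: no-compound enzyme wells and no-enzyme blanks. Also added: Boc-VPR-AMC substrate, 15 µM final. Buffer or medium: pH 7.5 Tris (50 mM) with NaCl 150 mM, Tween 20 0.05%.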
STAT3 act-1 – STAT3 signaling activation; U3A cells, IL-6 STAT3-luciferase reporter, luminescence; 100% = signal with IL-6 EC80 alone; activation (% of control), % at 5.6 µM; 190,000 tested, 0.91% active;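 active = activation above the screen-wide mean of compound activation plus 3 SD, cut at about 130% in these data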
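Material: STAT3-luciferase reporter U3A cells. Controls: IL-6-treated wells, 100% activation. Read-out: % activation versus median of IL-6-stimulated wells. Probe or stimulus: IL-6 stimulus at 33 ng/mL final. Timing: compound 1 h, then IL-6 6 h at 37 °C. Signal: reporter luminescence signal.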
hK5 inh – kallikrein 5 (human) inhibition | Q9Y337 | recombinant hK5, fluorogenic AMC substrate cleavage | inhibition, % at 5 µM | 210,000 tested, 0.59% active | AID 873;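 active = inhibition of 40% or more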
FXIIa inh 1536 – blocks human coagulation factor XIIa protease activity | purified FXIIa, Boc-QGR-AMC fluorogenic substrate, 2 h | inhibition, % at 5 µM | 220,000 tested, 0.3% active | AID 800; in the data active = inhibition above about 40%
AHR act – human AHR activation; AHR-responsive luciferase reporter cells, luminescence; P35869; activation, % at 5 µM; 320,000 tested, 2.5% active; in the data active = activation above about 47%
STAT3 act-2 – STAT3 activation, confirmation assay; U3A STAT3-luciferase reporter, IL-6 potentiation, luminescence; U3A cells lack STAT1; 100 means same as IL-6 alone; shares compounds with STAT3 act-1; AID 1267; 1,200 tested, 64% active; potentiation (% of control), % at 5.7 µM;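 active = percent activation of the STAT3 luciferase reporter above a set limit taken from the earlier primary screen, cut at about 130% in these data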
NFkB act STAT3ct – NF-kappaB activation in STAT3 activator counter-screen. shares compounds with STAT3 act-1. human cells, NF-kappaB reporter activation. activation (% of control), % at 5.7 µM. 1,200 tested, 11% active. AID 1309; in the data active = activation above about 120%;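 note: reporter induced by TNF-alpha stimulation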
STAT1 act STAT3c – activates STAT1, counter-screen to STAT3 activators; shares compounds with STAT3 act-1; NIH 3T3 STAT1-luciferase reporter, IFN-gamma, luminescence; activation (% of control), % at 5.7 µM; 1,200 tested, 13% active;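 active = activation above the solvent-only control well mean plus 3 SD, set per screening run, cut at about 120% in these data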
Of the large screens only hits and unclear results are named; the others gave an inactive call (follow-up assays come after a bar, where shown).

Cc1nn(C)c(C(=O)N2CCc3ccccc32)c1Cl	STAT3 act-1 144 | STAT3 act-2 inactive | NFkB act STAT3ct inactive | STAT1 act STAT3c inactive
Cc1ccc(S(=O)(=O)N2CCN(Cc3ccccc3)CC2)c(C)c1N(C)S(=O)(=O)c1ccccc1	none
CC(Oc1cccnc1[N+](=O)[O-])C(=O)Nc1cccc(Cl)c1 (stereo unspecified)	none (no result: FXIa inh 1536, thrombin 1536, STAT3 act-1, hK5 inh, FXIIa inh 1536)
CN(C)c1ccc(P(=O)(Nc2ccc([N+](=O)[O-])cc2)N2CCOCC2)c(NC(=O)c2cccs2)c1 (stereo unspecified)	STAT3 act-1 140 | STAT3 act-2 149 | NFkB act STAT3ct inactive | STAT1 act STAT3c inactive
COC(=O)N/N=C/c1cn(CCOc2ccc(OC)cc2)c2ccccc12	none (no result: FXIa inh 1536, thrombin 1536, STAT3 act-1, hK5 inh, FXIIa inh 1536)
O=C(CCCSc1nc2ccccc2s1)NCc1ccco1	STAT3 act-1 150 | STAT3 act-2 136 | NFkB act STAT3ct inactive | STAT1 act STAT3c inactive
Cc1ccccc1OCC(=O)Nc1cccc2nsnc12	STAT3 act-1 150 | STAT3 act-2 inactive | NFkB act STAT3ct inactive | STAT1 act STAT3c inactive
COC(=O)c1cccc(NC(=O)CCCOc2cccc(C)c2)c1	STAT3 act-1 136 | STAT3 act-2 inactive | NFkB act STAT3ct inactive | STAT1 act STAT3c inactive
Cc1ccc(-c2nc(NCc3ccco3)c3ccccc3n2)cc1	STAT3 act-1 139 | STAT3 act-2 153 | NFkB act STAT3ct inactive | STAT1 act STAT3c inactive
CCCN(C(=O)c1cc(S(=O)(=O)N(C)c2ccc(OCC)cc2)ccc1C)C1CCS(=O)(=O)C1 (stereo unspecified)	none (no result: FXIa inh 1536, thrombin 1536, STAT3 act-1, hK5 inh, FXIIa inh 1536)
COc1ccc(S(=O)(=O)N(n2c(C)nnc2-n2nc(C)cc2C)S(=O)(=O)c2ccc(OC)cc2)cc1	none
COc1ccc(C2CC3(CC(C)(C)NC(=S)N3)Oc3cc(O)cc(C)c32)cc1 (stereo unspecified)	STAT3 act-1 363 | STAT3 act-2 268 | NFkB act STAT3ct inactive | STAT1 act STAT3c inactive
COc1cc(/C=C(/C#N)c2ccc(F)cc2)ccc1Oc1ccc([N+](=O)[O-])cn1	none
Cc1c(CN(C)C)c2c(n1Cc1ccccc1)C(=O)c1ccc(Br)cc1-2	none
Cc1cccc(Nc2nnc(SC/C(O)=C(\C#N)c3nc4ccccc4[nH]3)s2)c1	STAT3 act-1 143.3 | STAT3 act-2 153.0 | NFkB act STAT3ct inactive | STAT1 act STAT3c inactive
Cc1ccc(-c2noc(C3CCCN(C(=O)c4ccc(F)cc4F)C3)n2)cc1 (stereo unspecified)	none
CC(C)(CO)N=Cc1c(O)[nH]c2ccccc12	STAT3 act-1 142, hK5 inh 48 | STAT3 act-2 137 | NFkB act STAT3ct inactive | STAT1 act STAT3c inactive
O=C(NC(=S)Nc1nc2c(s1)CCCC2)c1ccccc1	STAT3 act-1 148 | STAT3 act-2 206 | NFkB act STAT3ct 142 | STAT1 act STAT3c 200
O=C(NCCc1cccc(Cl)c1)c1cccc([N+](=O)[O-])c1	none
CC1(C)CC(=O)C(c2c[nH]c3ccccc23)C(=O)C1	STAT3 act-1 152.2 | STAT3 act-2 163.4 | NFkB act STAT3ct inactive | STAT1 act STAT3c inactive
COc1ccc(C(=O)Nc2ccccc2C(=O)NC(Cc2c[nH]c3ccccc23)C(=O)O)cc1 (stereo unspecified)	STAT3 act-1 137.7 | STAT3 act-2 inactive | NFkB act STAT3ct inactive | STAT1 act STAT3c inactive
Cn1c(-c2c(N)n(CCCc3ccccc3)c3nc4ccccc4nc23)nc2ccccc21	STAT3 act-1 152 (no result: AHR act) | STAT3 act-2 136 | NFkB act STAT3ct inactive | STAT1 act STAT3c inactive
CCCN(CCC)CCCNC(=O)CC1Nc2ccccc2NC1=O (stereo unspecified)	none
CCCOc1ccc(/C=N/NC(=O)C(=O)Nc2ccccn2)cc1	none
O=C(CSc1ncc(-c2ccccc2)n1C1CCCC1)N1CCc2ccccc21	STAT3 act-1 141.3 | STAT3 act-2 inactive | NFkB act STAT3ct inactive | STAT1 act STAT3c inactive
Cc1c(C(=O)OCC(C)C)[nH]c2c1C(=O)CC(c1ccco1)C2 (stereo unspecified)	none

Bioassay records (PubChem)
